HEK293 NFkB inh: inhibitors of the PMA/ionomycin-induced NF-kB reporter in HEK293 cells; HEK-293 NF-kB luciferase reporter, luminescence; inhibition, % at 3 µM; hit rate 0.21% among 62,000;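 active = inhibition above the mean of all tested compounds plus 3 SD, cut at about 40% in these data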
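System – HEK-293 cells with stable firefly luciferase reporter driven by four HIV NF-kB elements · Doses – one dose, 3 µM · Schedule – 1 h compound pre-incubation, 16 h PMA/ionomycin at 37 °C · Technique – luminescence from luciferase substrate reagent · Measure – percent inhibition normalized per plate to DMSO and reference-inhibitor controls · Replicates – tested once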
SF1 activator: activators of human nuclear receptor SF-1 | activation, % at 10 µM | Q13285 | hit rate 1.9% among 65,000 | CHO-K1 Gal4-SF-1 LBD luciferase reporter; % increase over DMSO SF-1-specific signal;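 active = activation above the mean activation of all tested compounds plus 3 SD, cut at about 50% in these data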
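Test system: CHO-K1 cells with Gal4–hSF-1 LBD chimera plus Gal4-driven luciferase; Input: 4,000 cells/well; Compound: 10 µM only; Times: 20 h compound treatment, 37 °C; Measured by: steady-glow luciferase luminescence, read after 15 min reagent incubation; Measure: percent activation versus DMSO; Control set: DMSO and mock-transfected background; Replicates: one test per compound.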
D1 allo mod: allosterically modulates the human D1 dopamine receptor | P21728 | HEK293 D1, CRE-luciferase, dopamine EC30 potentiation; actives deviate in either direction | hit rate 5.9% among 58,000 | B-score at 10 µM | AID 641;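 active = luminescence count or its row- and column-corrected plate score outside the 99.7% band of the plate's sample wells, on either side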
RORA act: RORA (human) activation | activation, % at 10 µM | AID 560 | hit rate 1.5% among 65,000 | P35398 | CHO-K1 Gal4-RORA LBD luciferase reporter, luminescence; percent increase over mock-subtracted basal signal;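 active = activation above the mean of all tested compounds plus 3 SD, cut at about 49% in these data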
JNK3 inh: inhibitors of human JNK3 kinase; P53779; purified JNK3 kinase activity, HTS; inhibition, % at 8 µM; hit rate 0.61% among 60,000; in the data active = inhibition above about 17%
Target sequence (P53779 whole entry, looked up): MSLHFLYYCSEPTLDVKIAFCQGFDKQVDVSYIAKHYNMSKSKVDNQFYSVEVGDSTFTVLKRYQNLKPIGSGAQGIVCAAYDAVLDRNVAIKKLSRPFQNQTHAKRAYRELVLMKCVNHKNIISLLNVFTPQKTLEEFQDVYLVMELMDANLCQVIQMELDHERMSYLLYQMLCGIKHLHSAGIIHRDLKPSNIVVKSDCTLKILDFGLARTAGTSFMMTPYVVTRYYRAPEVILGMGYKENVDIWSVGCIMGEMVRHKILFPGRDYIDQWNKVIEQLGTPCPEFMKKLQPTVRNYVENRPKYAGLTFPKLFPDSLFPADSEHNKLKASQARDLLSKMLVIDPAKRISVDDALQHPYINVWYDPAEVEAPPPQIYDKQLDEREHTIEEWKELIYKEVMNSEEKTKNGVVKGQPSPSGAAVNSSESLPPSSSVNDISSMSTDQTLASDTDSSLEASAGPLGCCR
Large screens that a line does not name were inactive. Shown are actives, neighbours in structure and some others; about 7.9% of the full set was active somewhere.

COc1ccc(-c2cc(C(F)(F)F)nc(SCC(=O)Nc3cc(C)on3)n2)cc1OC	D1 allo mod 24
Cc1ccc2nc(Cc3ccc(N)cc3)oc2c1	SF1 activator 67.8, JNK3 inh 20.5
CC(=O)C1=C(C)NC(=O)NC1c1ccccc1 (stereo not given)	none (no result: JNK3 inh)
O=C(Nc1ccc(Cl)c(C(F)(F)F)c1)C1CCCN(S(=O)(=O)c2cnc[nH]2)C1 (stereo not given)	none
c1ccc(-c2noc(C34CC5CC(CC(C5)C3)C4)n2)nc1	SF1 activator 86
c1ccc(-c2noc(C3CCCCC3)n2)nc1	SF1 activator 56, RORA act 61
COc1cccc(-c2cc(C(=O)N3C(C)CCCC3C)no2)c1 (stereo not given)	RORA act 67 (no result: D1 allo mod, JNK3 inh)
COc1ccc(OC)c(S(=O)(=O)N2CCC(C(=O)N3CCN(Cc4ccccc4)CC3)CC2)c1	D1 allo mod -5.07
Cc1onc(-c2ccccc2)c1C(=O)N1CCCSC1=Nc1ccccc1	none
NC(=O)c1ccsc1NC(=O)CSc1ccccc1F	D1 allo mod -3.5
O=C(NCc1cccs1)c1cc(-c2cccc(Cl)c2)on1	none
Cc1ccc(N2C(=O)c3ccc(N)cc3C2=O)cc1	RORA act 55.3
CCOc1ccc(Nc2nc3c(c(=O)[nH]2)CCCC3)cc1	none
COc1ccc(OC)c(-c2csc3nnc(SCC(=O)Nc4ccc(NC(C)=O)cc4)n23)c1	none
COC(=O)C1C(=O)c2c([nH]c(C(=O)OC3CCCCCC3)c2C)CC1C (stereo not given)	RORA act 73.9
O=C(Nc1cnc2ccccc2c1)c1ccco1	D1 allo mod -4.5
CCc1cc2c(=O)c(-c3ccc4c(c3)OCCO4)coc2cc1OC(=O)c1ccco1	SF1 activator 66.2, D1 allo mod -2.88
CC(=O)c1cc2c(cc1NS(=O)(=O)c1ccc3c(c1)OCCO3)OCO2	D1 allo mod 4.09
O=C(Nc1nnc(C23CC4CC(CC(C4)C2)C3)s1)c1ccco1	RORA act 91
COc1ccccc1-c1cc(C(=O)NC(C)C)no1	SF1 activator 68.8, D1 allo mod -3.18
CCCc1cc(=O)[nH]c(SCC(N)=O)n1	none
COc1cc(C(=O)Nc2nc3ccccc3[nH]2)cc(OC)c1OC	none
Cc1ncsc1C(=O)Nc1nc2c(s1)CC(C)CC2 (stereo not given)	SF1 activator 61.7, RORA act 55.9
Cn1cnc2c1c(=O)[nH]c(=O)n2C	none (no result: HEK293 NFkB inh)
O=C(c1ccccc1)c1ccc(N2CCNCC2)cc1	none (no result: D1 allo mod)
COc1ccc(OC)c(N=c2oc3cc(O)ccc3cc2C(N)=O)c1	RORA act 68.5
CC1CCN(C(=O)c2cc(-c3ccccc3O)on2)CC1	SF1 activator 99.1, RORA act 63.8
Oc1ccc(Cl)cc1CNc1ccc(Br)cn1	SF1 activator 89
Cc1cccc2[nH]c(-c3ccc(NC(=O)c4ccco4)cc3)nc12	SF1 activator 74
Cc1cc(C(=O)CSc2nnnn2C)c(C)n1-c1cccc(F)c1	SF1 activator 53.4
COc1ccccc1N1CCN(Cc2cccc(OC)c2OC)CC1	none
O=C(CSc1nc2ccsc2c(=O)n1Cc1ccccc1)NCc1ccco1	D1 allo mod -2.2 (no result: JNK3 inh)
Cc1cccc(NC(=O)c2ccc(S(=O)(=O)N(C)C)cc2)n1	none
O=C(Nc1nc2c(Cl)ccc(Cl)c2s1)c1ccco1	none
COc1ccc(-c2cc3nc4c(c(=O)n3[nH]2)CCC4)cc1	SF1 activator 63, RORA act 54
Cc1nc(NC(=O)CSc2nc3cccnc3n2Cc2ccccc2)sc1C	none
Cc1cc(C)c(C)c(OCC(=O)NCC2CCCO2)c1 (stereo not given)	none
O=C(OCc1nc2ccccc2s1)C1CCN(C2=NS(=O)(=O)c3ccccc32)CC1	SF1 activator 53.0
COc1ccc(S(=O)(=O)N2CCCC(C(=O)NCc3ccccn3)C2)cc1 (stereo not given)	none
CCCOC(=O)c1ccc(NC(=O)C2CCCO2)cc1 (stereo not given)	SF1 activator 67.9
O=C1NC2=C(C(=O)c3ccccc32)C(c2ccccc2)N1 (stereo not given)	JNK3 inh 26.9 (no result: D1 allo mod)
COc1ccc(C2(O)CCN(C(=O)c3ccc4c(c3)OCO4)CC2)cc1	none (no result: JNK3 inh)
Cn1c(Cn2c(=O)sc3ccccc32)nnc1SCc1ccccc1	none
